Results gathered from unrelated publications.
Protocols differ between the studies behind these lines.
PPO3: PPO3 (Agaricus bisporus, UniProt C7FF04)
CNR1: Cannabinoid receptor 1 (CNR1, Homo sapiens, UniProt P21554)

| Compound | target | read-out | action | method | tested at | endpoint | value |
| --- | --- | --- | --- | --- | --- | --- | --- |
| c1cncc([C@@H]2CCCN2)c1 | Neuronal acetylcholine receptor; alpha4/beta2 (Rattus norvegicus, UniProt P09483+P12390) | ligand displacement |  | radioligand | 50 µM | inhibition | 88.1% |
| COc1cc(/C=C/C(=O)O)ccc1OCc1cn(CC(=O)Nc2ccc(Cl)cc2)nn1 | PPO3 | enzyme activity | inhibitor |  | 40 µM | inhibition | 12.3% |
| COc1cc2c3c(c1OC)-c1c(cccc1OC)CC3N(C)CC2 (racemic) | 5-hydroxytryptamine receptor 2A (HTR2A, Homo sapiens, UniProt P28223) | ligand displacement |  | radioligand | 10 µM | inhibition | 42% |
| CC(C)CC(=O)OC[C@H]1O[C@@](C#N)(c2ccc3c(N)ncnn23)[C@H](O)[C@@H]1O | CNR1 | cell-free assay |  |  | 20 µM | inhibition | -4% |
| [2H]c1c([2H])c([C@]2([2H])CCCN2C(=O)C(C)(C)Oc2ccc3cn[nH]c3c2)c([2H])c([2H])c1C([2H])([2H])[2H] | Mitogen-activated protein kinase kinase kinase 3 (MAP3K3, Homo sapiens, UniProt Q99759) | binding |  | competition with immobilised ligand | 1 µM | remaining binding | 100% |
| CCCCCc1ccccc1C/C=C\C/C=C\C/C=C\CCCC(=O)N[C@H](C)CO | CNR1 | β-arrestin recruitment | agonist |  |  | Emax | 42% |
| CN1CCC[C@H]1c1cccnc1 | Histamine H4 receptor (HRH4, Homo sapiens, UniProt Q9H3N8) | ligand displacement |  |  | 50 µM | inhibition | -19.9% |
| CCCCC/C=C\[C@H](C)/C=C\C/C=C\Cc1ccccc1CCCC(=O)OC(CO)CO | CNR1 | β-arrestin recruitment | agonist |  |  | Emax | 10% |
| COc1cc(/C=C/C(=O)O)ccc1OCc1cn(CC(=O)Nc2cccc([N+](=O)[O-])c2)nn1 | PPO3 | enzyme activity | inhibitor |  | 40 µM | inhibition | 12.1% |
| CCCCC/C=C\C/C=C\C/C=C\C/C=C\CCCC(=O)OC(CO)CO | CNR1 | β-arrestin recruitment | agonist |  |  | Emax | 96% |
| COc1cc(/C=C/C(=O)O)ccc1OCc1cn(CC(=O)Nc2ccc([N+](=O)[O-])cc2)nn1 | PPO3 | enzyme activity | inhibitor |  | 40 µM | inhibition | 14% |
| CCCCC/C=C\C/C=C\C/C=C\Cc1ccccc1CCCC(=O)N[C@H](C)CO | CNR1 | β-arrestin recruitment | agonist |  |  | Emax | 80% |
| COc1cc(/C=C/C(=O)O)ccc1OCc1cn(CC(=O)Nc2ccccc2C)nn1 | PPO3 | enzyme activity | inhibitor |  | 40 µM | inhibition | 16% |
